Activity calls are given as the source filed them. The calls are words filed in the database; no cut-off is given here.

Data set [1] deals with PBMC. In words: Immunostimulatory activity in human PBMC cells assessed as increase in IL-10 production at 1 uM incubated for 18 hrs by flow cytometry analysis. It is filed as functional, cell-based. The method, boiled down:
(§1)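 PBMCs at 1 × 10^6 cells/mL treated with compound (1 μM), LPS (1 μg/mL) or 0.1% DMSO vehicle; cell-free supernatants collected after 18 h at 37 °C, 5% CO2. Cytokines quantified by human inflammatory cytokine bead array on flow cytometry with recombinant standard curves. Four independent experiments, mean ± SEM.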

Data set [2] concerns K562. In words: Cytotoxicity against human K562 cells cocultured with human PBMC cells assessed as inhibition of cell proliferation at 0.01 to 1 uM incubated with PBMC cells for 18 hrs followed by co-incubation with K562 cells for 4 hrs by SYTOX blue staining based flow cytometric analysis. The settings on record: dose 0.01-1 µM. It is filed as functional. The method, boiled down:
(§2)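 Human PBMCs (Ficoll-isolated, healthy donors) pretreated 18 h in duplicate with compound (1 nM–1 μM) or 0.1% DMSO. CFSE-labelled K562 or MEC1 target cells then added, effector:target 40:1, 4 h at 37 °C. Sytox blue staining, flow cytometry; CFSE+Sytox+ cells counted as dead. Expressed relative to vehicle; three independent experiments, mean ± SEM.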

The test system of data set [3] is Mus musculus. The experiment in a line: Immuno-adjuvant activity in NIH/OlaHsd mouse assessed as increase in ovalbumin specific Th1 associated IgG2a production in sera at 50 ug, sc administered on day 0 and as booster dose on day 21 and 28 measured 7 days post last dose by ELISA. The data set is classed as functional, organism-based. The following applies: dose 50.0 µg, time 35.0 day. (In general: An ELISA detects its analyte on a solid surface through an enzyme-linked reagent.)

In data set [4] the test system is Mus musculus. The experiment in a line: Immuno-adjuvant activity in NIH/OlaHsd mouse assessed as increase in ovalbumin specific Th2 associated IgG1 production in sera at 50 ug, sc administered on day 0 and as booster dose on day 21 and 28 measured 7 days post last dose by ELISA. It is filed as functional, organism-based. The following applies: dose 50.0 µg, time 35.0 day.

Data set [5] in a line: Cytotoxicity against human PBMC cells assessed as reduction in metabolic activity at 10 uM incubated for 18 hrs by MTS assay. It is filed as toxicity, cell-based. In short, it runs like this: (§3)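 Cells (HEK-Blue NOD2, RAW-Blue or freshly isolated human PBMCs) seeded in duplicate and exposed to 10 μM compound or 0.1% DMSO vehicle for 18 h at 37 °C, 5% CO2. Metabolic activity then measured by CellTiter 96 AQueous One (MTS) assay.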
(Formazan colour is commonly taken as a measure of viable cells.)

For data set [6], the system named is PBMC. The experiment in a line: Upregulation of IFN-gamma gene transcription in human PBMC cells at 1 uM incubated for 18 hrs by KEGG analysis. The data set is classed as functional, cell-based. In short, it runs like this:
(§4)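 PBMCs from three donors (2 × 10^6 cells/mL) exposed to 1 μM compound or 0.1% DMSO for 18 h at 37 °C. mRNA isolated, amplified, sequenced. DESeq2 differential expression, FDR <0.05 and fold change >2 or <0.5 versus vehicle; gene lists used for Metascape/KEGG enrichment.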

For data set [7], the system named is CD8-positive T cell. The experiment in a line: Induction of mouse ovalbumin specific CD8-positive T cell activation assessed as increase in TNF expression at 1 uM preincubated for 18 hrs with mouse BDMC cells in presence of ovalbumin followed by washout and further coincubated with CD4+ T cells and measured after 72 hrs. It is filed as functional, cell-based. In short, it runs like this:
(§5)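 Supernatants taken after the 72 h coculture of washed BMDCs (18 h pretreatment with 1 μM compound, LPS 1 μg/mL or vehicle, plus OVA 50 μg/mL) with OT-II CD4+ or OT-I CD8+ T cells. Cytokines measured by mouse Th1/Th2/Th17 cytometric bead array. Duplicates of two independent experiments, mean ± SEM.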

A short description of data set [8]: Induction of activation of human CD56+ CD3- NK cells co-cultured with human PBMC cells assessed as increase in CD69 expression at 1 uM incubated for 24 hrs by flow cytometry analysis (reference value: 2.7%). The data set is classed as functional, Natural killer cell.
Data set [9] concerns MEC1. The experiment in a line: Cytotoxicity against human MEC1 cells cocultured with human PBMC cells assessed as inhibition of cell proliferation at 0.01 to 1 uM incubated with PBMC cells for 18 hrs followed by co-incubation with MEC-1 cells for 4 hrs by SYTOX blue staining based flow cytometric analysis. It is filed as functional. The following applies: dose 0.01-1 µM. The method, boiled down: as §2
On the technique in general: In flow cytometry, cells or beads pass a laser one at a time.

In data set [10] the test system is PBMC. In words: Upregulation of IL-17A gene transcription in human PBMC cells at 1 uM incubated for 18 hrs by KEGG analysis. It is filed as functional, cell-based. In short, it runs like this:
as §4

Data set [11] has as its system CD8-positive T cell. The experiment in a line: Induction of mouse ovalbumin specific CD8-positive T cell activation assessed as increase in IL-6 expression at 1 uM preincubated for 18 hrs with mouse BDMC cells in presence of ovalbumin followed by washout and further coincubated with CD4+ T cells and measured after 72 hrs. The data set is classed as functional, cell-based. The method, boiled down:
as §5

For data set [12], the system named is PBMC. The experiment in a line: Immunostimulatory activity in human PBMC cells assessed as increase in IL-1beta production at 1 uM incubated for 18 hrs by flow cytometry analysis. It is filed as functional, cell-based. The method, boiled down:
as §1

For data set [13], the system named is PBMC. In words: Upregulation of IL-22 gene transcription in human PBMC cells at 1 uM incubated for 18 hrs by KEGG analysis. The data set is classed as functional, cell-based. The method, boiled down:
as §4

Data set [14] in a line: Induction of activation of human CD56+ CD3- NK cells co-cultured with human PBMC cells assessed as increase in IFN-gamma expression at 1 uM incubated for 24 hrs by flow cytometry analysis (reference value: 0.04%). The data set is classed as functional, Natural killer cell.
Data set [15] has as its system PBMC. In words: Upregulation of IL12B gene transcription in human PBMC cells at 1 uM incubated for 18 hrs by KEGG analysis. The data set is classed as functional, cell-based. The method, boiled down:
as §4

Data set [16] is described as follows: Cytotoxicity against HEK-Blue hNOD2 cells assessed as reduction in metabolic activity at 10 uM incubated for 18 hrs by MTS assay. The settings on record: human, hek-blue hnod2, 18 h. It is filed as toxicity, cell-based. In short, it runs like this: as §3
Data set [17] concerns PBMC. In words: Immunostimulatory activity in human PBMC cells assessed as increase in IL-6 production at 1 uM incubated for 18 hrs by flow cytometry analysis. The data set is classed as functional, cell-based. In short, it runs like this: as §1
Data set [18] relates to PBMC. The experiment in a line: Immunostimulatory activity in human PBMC cells assessed as increase in TNF production at 1 uM incubated for 18 hrs by flow cytometry analysis. It is filed as functional, cell-based. In short, it runs like this: as §1
A short description of data set [19]: Cytotoxicity against mouse RAW-Blue cells assessed as reduction in metabolic activity at 10 uM incubated for 18 hrs by MTS assay. It is filed as toxicity, cell-based. The method, boiled down:
as §3

Data set [20] relates to CD4+ve Th. The experiment in a line: Induction of mouse ovalbumin specific CD4+ T cell activation assessed as increase in TNF expression at 1 uM preincubated for 18 hrs with mouse BDMC cells in presence of ovalbumin followed by washout and further coincubated with CD4+ T cells and measured after 72 hrs. It is filed as functional, cell-based. The method, boiled down:
as §5

For data set [21], the system named is PBMC. In words: Immunostimulatory activity in human PBMC cells assessed as increase in IL12p70 production at 1 uM incubated for 18 hrs by flow cytometry analysis. It is filed as functional, cell-based. The method, boiled down: as §1
The subject of data set [22] is PBMC. In words: Upregulation of Tbx21 gene transcription in human PBMC cells at 1 uM incubated for 18 hrs by KEGG analysis. It is filed as functional, cell-based. In short, it runs like this: as §4
Data set [23] concerns RAW-Blue. The experiment in a line: Activation of NF-kappaB transcriptional activity in mouse RAW-Blue cells expressing NOD2 and TLR7 at 1 uM incubated for 18 hrs by quanti-blue/SEAP-based spectrophotometry analysis. It is filed as cell-based. The settings on record: filed as activator. In short, it runs like this:
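RAW-Blue cells pretreated 1 h with NOD2 antagonist SG84 (5 μM), TLR7 antagonist M5049 (1 μM), both, or neither, then given compound or 0.1% DMSO vehicle; 18 h at 37 °C, 5% CO2 in growth medium without Normocin/Zeocin. Supernatant mixed with QUANTI-Blue for 2 h at 37 °C, SEAP read at 630 nm. Activity relative to vehicle; three independent experiments, mean ± SEM.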

Data set [24] has as its system PBMC. In words: Upregulation of CXCL9 gene transcription in human PBMC cells at 1 uM incubated for 18 hrs by KEGG analysis. The data set is classed as functional, cell-based. The method, boiled down:
as §4

Regarding `CCCCOc1nc(N)c2nc(O)n(Cc3ccc(C(=O)NCCOCCNC(=O)CC[C@@H](NC(=O)[C@@H](NC(=O)CNC(=O)/C=C/c4ccc(O)c(OC)c4)C(C)C)C(=O)OCC)cc3)c2n1`, the result in [1], in data set [2], in data set [3], in [4], in data set [6] and in data set [7] was Active. The outcome in data set [9], in data set [10], in data set [11], in [12], in data set [13] and in data set [15] was Active. In addition, the outcome in data set [17], in data set [18], in [20], in data set [21], in data set [22] and in data set [23] was Active. In addition, the result in [24] was Active. Moreover, the Activity entry was “Non-Toxic” in data set [5]; 93% in [8]; 4.5% in [14]; “Non-Toxic” in data set [16]; “Non-Toxic” in data set [19].

(Values after ChEMBL document CHEMBL5096231, “Covalently Conjugated NOD2/TLR7 Agonists Are Potent and Versatile Immune Potentiators” (J Med Chem, 2022).)
